# Assay outcomes (PubChem)
# PKD1 kinase inh: blocks activity of human protein kinase D1; PKD1 kinase fluorescence polarization assay; inhibition, % (no concentration beside the values); Q15139; hit rate 0.056% among 200,000; AID 797; in the data active = inhibition above about 50%
# PP5 inh: inhibitors of human protein phosphatase 5 (PP5); P53041; purified PP5c, OMFP substrate fluorescence; inhibition, % at 6.7 µM; hit rate 0.18% among 320,000;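 active = inhibition above the campaign's mean inhibition across all tested compounds plus 3 SD, cut at about 9.5% in these data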;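 also: 0% = DMSO only and 100% = 100 µM cantharidin control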
# ASAP1 inh: inhibitors of human ASAP1 ArfGAP activity | Q9ULH1 | ASAP1-stimulated ARF1 GTP hydrolysis, GDP FP detection | inhibition, % at 16.5 µM | hit rate 0.19% among 360,000 | AID 624377; in the data active = inhibition above about 25%;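 also: 0% = vehicle with enzyme and substrate and 100% = no enzyme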
# ARFGAP1 inhibitor: inhibits rat ARF GTPase activating protein 1. hit rate 0.26% among 360,000. inhibition, % at 16.5 µM. Q62848. AID 651572. Arfgap1-stimulated ARF1 GTP hydrolysis, GDP FP detection;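 active = inhibition above a per-plate limit, mean inhibition of low control wells plus 3 SD, cut at about 25% in these data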;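 also: 0% = DMSO wells with enzyme and 100% = wells lacking Arfgap1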
#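 Material – truncated rat Arfgap1 GAP domain · Buffer or medium – HEPES-based buffer, pH 7.5 · Reagent – human ARF1(Δ1-17)-GTP substrate · Dosing – 16.5 µM single point, 1.26% DMSO · Schedule – GTP hydrolysis reaction 2 h at 25 °C · Technique – GDP detection by fluorescence polarization · Benchmarks – No-Arfgap1 wells (100%) versus DMSO full-reaction wells (0%) · Repeats – single replicate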
# ASAP1 GAP conf: ASAP1 inhibition confirmed | shares compounds with ASAP1 inh | ASAP1-stimulated Arf1 GTPase, GDP fluorescence polarization | inhibition, % at 16.5 µM | hit rate 37% among 620 | AID 624431;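 active = mean inhibition over triplicates exceeds the hit threshold derived for the earlier primary screening run, cut at about 25% in these data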
# An asterisk follows results filed as active; . = no result given; ! = a repeat was not active. In the library only some 0.54% were active in any assay of this set; here they are far more common.
SMILES,PKD1 kinase inh,PP5 inh,ASAP1 inh,ARFGAP1 inhibitor,ASAP1 GAP conf
CC(=O)N(C)c1ccc(NC(=O)Nc2ccc(C)c(C)c2)cc1,-7,2,27*,0,6
COc1cccc(NC(=O)CN(C)C(=O)c2ccc(N3CCCCC3)c([N+](=O)[O-])c2)c1,.,6,25*,7,4
COc1cc2c(C#N)c(N3CCCC3)nc(N)c2c(N)n1,.,2,43*!,-2,19
O=C(c1n[nH]c(=O)c2ccccc12)N1CCN(S(=O)(=O)c2ccccc2Cl)CC1,.,1,25*,-1,1
COc1ccccc1NC(=O)Cn1nnc(-c2ccccc2NC(=O)c2ccco2)n1,-1,3,28*,-2,4
COc1ccc([C@H]2CN(c3ccc(OC)cc3)C(=O)[C@@H]2CC(=O)Nc2ccccc2)cc1,.,.,28*,0,5
COc1ccc(N2C(=O)[C@@H]3[C@H](C2=O)[C@H](C(C)=O)N2c4ccccc4C=C[C@@H]32)cc1,.,-1,4,18,.
Cc1ccccc1NC(=O)N(C)[C@H]1C[C@H]2c3[nH]c4c(-c5ccccc5)cccc4c3CCN2C(=O)[C@H]1[C@H](C)O,.,.,-10,2,.
CSc1ncnc2c1ncn2CCCN1CCN(Cc2cccc3ccccc23)CC1,.,.,8,2,.
COCc1cc(N2CCN(C(=O)OC(C)(C)C)C[C@@H]2C)ccc1N1CC[C@H](O)C1,.,.,-5,-9,.
C[C@@H]1CC2=C(C(=O)OC(C)(C)O2)[C@H](c2ccc(Cl)cc2)O1,.,.,26*,9,-2
COc1cc(/C=C2\SC(c3ccc(C)cc3)=NC2=O)cc(OC)c1O,-16,2,25*,9,36*
Cc1nnc(NC(=O)CSc2ncnc3c2cnn3-c2ccccc2C)s1,-15,3,-4,12,.
Oc1oc(-c2ccccc2Br)nc1C=Nc1ccc(Br)cn1,-4,1,51*,8,110*
O=C(CNC(=O)c1ccc(F)cc1)Nc1ccccc1C(F)(F)F,.,1,25*,-11,1
N/C(=N\OC(=O)c1ccccc1[N+](=O)[O-])c1cccnc1,7,-2,2,3,.
CCCCC(=O)Nc1cccc(C(=O)N/N=C/c2ccc(OC)cc2OC)c1,3,-1,26*,7,13
Cc1ccc2nc(SCC(=O)Nc3ccc(C)c(Cl)c3)nc(=O)n2c1,.,3,0,20,.
O=[N+]([O-])c1cccc(-c2cc(-c3cc(Br)ccc3O)[nH]n2)c1,.,4,25*,21,17
O=C(N/N=C/c1cccnc1)c1cc2c(ccc3ccccc32)o1,-2,1,28*,25,55*
CCN1CCN(Cc2ccc(NC(=O)c3cc(NC(=O)c4nccnc4N)cc(OC)c3)cc2C(F)(F)F)CC1,.,4,19,2,.
COc1ccc(/C=N/Nc2ccc([N+](=O)[O-])cc2)cc1Cn1cc([N+](=O)[O-])cn1,1,4,6,3,.
CCNC(=O)/C(C#N)=C/c1c(N2CC(C)OC(C)C2)nc2ccccn2c1=O (stereo unspecified),-9,0,49*,-6,1
COCCN1Cc2cc(C(=O)OC)c3c(c2C1=O)c1cc(OC)ccc1n3S(=O)(=O)c1ccc(F)cc1,.,.,1,0,.
O=C1NC[C@H](CCCCN2C[C@H](Cc3ccccc3)N(CCC3CCCCC3)C(=O)C2=O)N(CCc2ccc(O)cc2)C1=O,.,.,-16,4,.
SMILES,PKD1 kinase inh,PP5 inh,ASAP1 inh,ARFGAP1 inhibitor,ASAP1 GAP conf
COc1ccc(C(C)=O)cc1COC(=O)c1ccc2c(c1)OCCO2,.,0,28*,-3,8
CCN(C)C1CN(Cc2cn(Cc3ccccc3)nn2)S(=O)(=O)C1 (stereo unspecified),.,.,6,-12,.
O=C(NCc1cccnc1)c1cc(C2CCCCN2C(=O)c2ccc3c(c2)CCO3)on1 (stereo unspecified),.,.,1,-4,.
COc1ccc(C2NC(=O)NC(c3ccccc3)=C2c2nc3ccccc3s2)cc1 (stereo unspecified),3,3,-6,3,.
C(=C\c1ccccc1)/CN1CCN(C(c2cc3ccccc3o2)c2nnnn2C2CCCCC2)CC1 (stereo unspecified),.,.,7,12,.
Cc1ccc(S(=O)(=O)c2c(N)n(CCC(C)C)c3nc4ccccc4nc23)cc1,1,2,25*,10,2
CC(C)C[C@H]1COc2cccc(N3CCCCC3)c2S(=O)(=O)N1,.,.,2,10,.
